Source: ChEMBL document CHEMBL3351381, “Synthesis, structure-activity relationship studies, and antibacterial evaluation of 4-chromanones and chalcones, as well as olympicin A and derivatives” (J Med Chem, 2014)
Converted amounts (≈) assume the structure as drawn. The source made the active and inactive calls. The rule behind the calls is not given here.

What was measured:
Staphylococcus aureus [1] = assay: Antimicrobial activity against methicillin-resistant Staphylococcus aureus NRS 70 by microbroth dilution method; assay type: functional
Enterococcus faecalis = assay: Antimicrobial activity against Enterococcus faecalis ATCC 33186 by microbroth dilution method; assay type: functional
Escherichia coli [2] = assay: Antimicrobial activity against Escherichia coli K-12 by microbroth dilution method; assay type: functional
Klebsiella pneumoniae = assay: Antimicrobial activity against Klebsiella pneumoniae ATCC 33495 at >200 ug/ml by microbroth dilution method; assay type: functional
[3] = Selectivity index, ratio of CC50 for african green monkey Vero cells to IC50 for methicillin-resistant Staphylococcus aureus NRS 70; assay type: functional
Procedure, shortened: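 Vero kidney epithelial cells were grown in DMEM/10% FBS, trypsinized, seeded at about 10% confluence and left overnight to adhere. They were then exposed to 2-fold serial compound dilutions in DMEM/FBS, and viability was read by MTT after overnight solubilization. SI = cytotoxic IC50 divided by MIC against MRSA.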

Escherichia coli [4] = assay: Antimicrobial activity against tolC-deficient Escherichia coli by microbroth dilution method; assay type: functional
Pseudomonas aeruginosa = assay: Antimicrobial activity against Pseudomonas aeruginosa PAO1 at >200 ug/ml by microbroth dilution method; assay type: functional
[5] = Solubility of the compound in DMEM/FBS medium; assay type: physicochemical
Procedure, shortened: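 Solubility limit estimated from 2-fold serial dilutions in DMEM with 5% FBS kept overnight at 37 °C; highest concentration with no visible precipitate taken.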

Staphylococcus aureus [6] = assay: Antimicrobial activity against methicillin-sensitive Staphylococcus aureus ATCC 29213 by microbroth dilution method; assay type: functional
[7] = tested on: Mycobacterium tuberculosis; assay: Antimicrobial activity against Mycobacterium tuberculosis H37Rv by microbroth dilution method; assay type: functional
Vero = assay: Cytotoxicity against african green monkey Vero cells assessed as reduction in cell viability by MTT assay; assay type: cell-based; settings: Chlorocebus sabaeus
Procedure, shortened: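 Vero kidney epithelial cells (ATCC CCL-81) in DMEM/10% FBS, trypsinized, seeded near 10% confluence, left overnight to adhere; medium swapped for DMEM/FBS with 2-fold serial compound dilutions.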

DNA gyrase = DNA gyrase (Escherichia coli, UniProt P0AES4+P0AES6); assay: Inhibition of Escherichia coli DNA gyrase assessed as supercoiled plasmid DNA formation after 30 mins by electrophoretic analysis; assay type: protein-complex assay
[8] = Inhibition of purified recombinant Escherichia coli topoisomerase 1 assessed as relaxation of supercoiled plasmid DNA after 30 mins by electrophoretic analysis
[9] = Inhibition of Escherichia coli topoisomerase 4 assessed as inhibition of decatenation of catenated kinetoplast DNA after 30 mins by electrophoretic analysis
Staphylococcus aureus [10] = assay: Disruption of membrane potential in Staphylococcus aureus Newman assessed as […] at 4 times MIC using DiOC2(3) probe by fluorescence assay; assay type: functional
Procedure, shortened: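 S. aureus Newman grown to OD600nm ≈ 0.3 in Mueller–Hinton II, stained with DiOC2(3) and run on flow cytometry; red/green fluorescence ratio gives membrane potential. CCCP positive control, vancomycin negative control.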

Staphylococcus aureus [11] = assay: Antimicrobial activity against Staphylococcus aureus Newman; assay type: functional

Row | SMILES | MIC (Staphylococcus aureus [1]) [µg/mL] | MIC (Enterococcus faecalis) [µg/mL] | MIC (Escherichia coli [2]) [µg/mL] | MIC (Klebsiella pneumoniae) [µg/mL] | Selectivity Index [3] | MIC (Escherichia coli [4]) [µg/mL] | MIC (Pseudomonas aeruginosa) [µg/mL] | solubility [5] [µg/mL] | MIC (Staphylococcus aureus [6]) [µg/mL] | MIC [7] [µg/mL] | IC50 (Vero) [µg/mL] | IC50 (DNA gyrase) [µM] | IC50 [8] [µM] | IC50 [9] [µM] | Activity (Staphylococcus aureus [10]) | MIC (Staphylococcus aureus [11]) [µg/mL]
1 | CCCCCCCCCC1C/C(=N\O)c2c(O)cc(O)cc2O1 (stereo not given) | 12.5 (≈ 38.9 µM) | 6.25 (≈ 19.4 µM) | > 200 | > 200 | 0.8 | > 200 | > 200 | 37.5 (≈ 117 µM) | 12.5 (≈ 38.9 µM) | 100 (≈ 311 µM) | 10.1 (≈ 31.4 µM) |  |  |  |  | 
2 | CCCCCCCCCC1CC(=O)c2c(O)cc(O)cc2O1 (stereo not given) | 3.13 (≈ 10.2 µM) | 100 (≈ 326 µM) | > 200 | > 200 | 2.8 | 12.5 (≈ 40.8 µM) | > 200 | > 200 | 100 (≈ 326 µM) | 100 (≈ 326 µM) | 8.6 (≈ 28.1 µM) |  |  |  |  | 
3 | CCCCCCCC1CC(=O)c2c(O)cc(O)cc2O1 (stereo not given) | 3.13 (≈ 11.2 µM) | 200 (≈ 719 µM) | > 200 | > 200 | 10.5 | 1.56 (≈ 5.6 µM) | > 200 | 150 (≈ 539 µM) | 12.5 (≈ 44.9 µM) | 50 (≈ 180 µM) | 33 (≈ 119 µM) | > 1000 | > 500 | 120 |  | 
4 | CCCC1CC(=O)c2c(O)cc(O)cc2O1 (stereo not given) | 100 (≈ 450 µM) | 200 (≈ 900 µM) | > 200 | > 200 |  | 50 (≈ 225 µM) | > 200 |  | 100 (≈ 450 µM) | 200 (≈ 900 µM) |  |  |  |  |  | 
5 | CN[C@H](CC(C)C)C(=O)N[C@H]1C(=O)N[C@@H](CC(N)=O)C(=O)N[C@H]2C(=O)N[C@H]3C(=O)N[C@H](C(=O)N[C@H](C(=O)O)c4cc(O)cc(O)c4-c4cc3ccc4O)[C@H](O)c3ccc(c(Cl)c3)Oc3cc2cc(c3O[C@@H]2O[C@H](CO)[C@@H](O)[C@H](O)[C@H]2O[C@H]2C[C@](C)(N)[C@H](O)[C@H](C)O2)Oc2ccc(cc2Cl)[C@H]1O [VANCOMYCIN] | < 0.2 | 0.78 (≈ 0.538 µM) | 100 (≈ 69 µM) | > 200 |  | 100 (≈ 69 µM) | > 200 |  | 0.39 (≈ 0.269 µM) |  |  |  |  |  | inactive | 0.8 (≈ 0.552 µM)
6 | O=C1CC2(CCCCC2)Oc2cc(O)ccc21 | 200 (≈ 861 µM) | > 200 | > 200 | > 200 |  | 50 (≈ 215 µM) | > 200 |  | 200 (≈ 861 µM) | 100 (≈ 431 µM) |  |  |  |  |  | 
7 | C=CCOc1ccccc1C1CC(=O)c2ccc(O)cc2O1 (stereo not given) | 25 (≈ 84.4 µM) | 50 (≈ 169 µM) | > 200 | > 200 |  | 12.5 (≈ 42.2 µM) | > 200 |  | 25 (≈ 84.4 µM) | 100 (≈ 337 µM) |  |  |  |  |  | 
8 | CCCC1CC(=O)c2c(OCOC)cc(OCOC)cc2O1 (stereo not given) | > 200 | > 200 | > 200 | > 200 |  | 100 (≈ 322 µM) | > 200 |  | > 200 | 100 (≈ 322 µM) |  |  |  |  |  | 
9 | CCCCCCCC1CC(=O)c2c(OCOC)cc(OCOC)cc2O1 (stereo not given) | > 200 | > 200 | > 200 | > 200 |  | 12.5 (≈ 34.1 µM) | > 200 |  | > 200 | 50 (≈ 136 µM) |  |  |  |  |  | 
10 | CCCCCCC1C/C(=N\O)c2c(O)cc(O)cc2O1 (stereo not given) | 6.25 (≈ 22.4 µM) | 12.5 (≈ 44.7 µM) | > 200 | > 200 |  | 3.13 (≈ 11.2 µM) | > 200 |  | 6.25 (≈ 22.4 µM) | 100 (≈ 358 µM) |  |  |  |  |  | 
11 | CCCCCCCC1CC(=O)c2ccc(O)cc2O1 (stereo not given) | > 200 | > 200 | > 200 | > 200 |  | 1.56 (≈ 5.95 µM) | > 200 |  | > 200 | 50 (≈ 191 µM) |  |  |  |  |  | 
12 | O=C1CC(C2CCCC2)Oc2cc(O)cc(O)c21 (stereo not given) | 50 (≈ 201 µM) | 50 (≈ 201 µM) | > 200 | > 200 |  | 6.25 (≈ 25.2 µM) | > 200 |  | 100 (≈ 403 µM) | 200 (≈ 806 µM) |  |  |  |  |  | 
13 | CCCCCCCCOc1cc(O)cc(O)c1C(=O)C(C)CC (racemic) | 1.56 (≈ 4.84 µM) | 0.78 (≈ 2.42 µM) | > 200 | > 200 |  | > 200 | > 200 |  | 1.56 (≈ 4.84 µM) | 100 (≈ 310 µM) |  | > 1000 | > 500 | 30 |  | 
